Here are results for 1 molecule from ChEMBL document CHEMBL4024799, “Synthesis and Biological Characterization of Aryl Uracil Inhibitors of Hepatitis C Virus NS5B Polymerase: Discovery of ABT-072, a trans-Stilbene Analog with Good Oral Bioavailability” (J Med Chem, 2018).

Usually pEC50 stands for the EC50 on a negative log10 scale, so that one unit is a factor of ten. A word on the bioavailability: it is the share of a dose that reaches the circulation, judged against a reference dose that is usually intravenous. High values mean good availability, low ones poor availability. In general, Kp refers to the ratio of the level in a tissue or fluid to that in plasma or blood. As a reminder, the AUC is concentration integrated over time. A high value points to high exposure. By Cmax is commonly meant the highest concentration seen after dosing.

pEC50: −log10 of the molar value. Activity calls are given as the source filed them. The calls are words filed in the database; no cut-off is given here.

Series [1] deals with Hepatitis C virus. Put plainly: Antiviral activity against HCV genotype 1a H77 infected in human HuH7 cells harboring HCV subgenomic bicistronic replicon after 3 days by luciferase reporter gene assay. It is filed as functional, cell-based, Hepacivirus hominis. As to conditions: genotype 1a H77, Huh-7, 72 h. The method, boiled down:
(§1)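 Subgenomic genotype 1a (H77) or 1b (Con1) replicons carrying firefly luciferase, transfected into Huh-7 cells. Replication inhibition was read as luciferase level in cell lysate on a luminometer and reported as EC50. Runs were done without human plasma or with 40% human plasma added, to assess inhibitor–protein binding.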
On the technique in general: A replicon is a self-replicating genome or part of one, used to study replication in cells.

In series [2] the test system is Hepatitis C virus. Put plainly: Antiviral activity against HCV genotype 1b Con1 infected in human HuH7 cells harboring HCV subgenomic bicistronic replicon after 3 days in presence of 40% human plasma by luciferase reporter gene assay. It counts as functional, cell-based, Hepacivirus hominis. As to conditions: genotype 1b Con1, Huh-7, 72 h. The essentials:
as §1

The nature of series [3]: Oral bioavailability in dog at 2.5 mg/kg. It is filed as ADME, organism-based, Canis lupus familiaris. As to conditions: in vivo.
Series [4] is described as follows: Terminal half life in human at 320 mg administered as single dose. It is filed as ADME. Particulars: in vivo, read-out: beta t1/2 (converted). The essentials: (§2)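 Single oral doses of 80, 160 or 320 mg in healthy subjects; plasma concentration-time profiles reported as mean (+SD); Cmax and terminal phase half-life derived.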
Series [5] is described as follows: Terminal half life in human at 160 mg administered as single dose. It counts as ADME. As to conditions: in vivo, read-out: beta t1/2 (converted). The essentials: as §2
The nature of series [6]: Oral bioavailability in Sprague-Dawley rat at 30 mg/kg. It is filed as ADME, organism-based. Particulars: in vivo. The essentials: (§3)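 Sprague-Dawley rats, n = 3 per experiment; solution in DMSO:PEG400 (1:9, v/v) given IV or oral; 5 mg/kg for both routes, and 30 mg/kg oral; plasma t1/2, Vss, clearance, Cmax, AUC and F% determined.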
Series [7] in a line: Ratio of drug level in Sprague-Dawley rat liver to plasma at 5 mg/kg, po after 12 hrs. It counts as ADME, organism-based. The method, boiled down: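 Male/female not given; Sprague-Dawley rats, n = 3 per experiment, single 5 mg/kg oral dose given as a solution in DMSO:PEG400 (1:9, v/v). Drug concentrations measured in liver tissue and plasma at 12 h and 24 h post-dose; value reported as the liver-to-plasma concentration ratio.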

The test system of series [8] is Canis familiaris. As to the kind of experiment: AUC in dog at 2.5 mg/kg, po. It is filed as ADME, organism-based, Canis lupus familiaris. As to conditions: in vivo.
The nature of series [9]: Terminal half life in human at 80 mg administered as single dose. It is filed as ADME. As to conditions: in vivo, read-out: beta t1/2 (converted). The method, boiled down: as §2
The test system of series [10] is Hepatitis C virus. As to the kind of experiment: Antiviral activity against HCV genotype 1 infected in human assessed as sustained virologic response at 400 mg administered once daily in combination with ABT-450/r and ribavirin. It counts as functional, Hepacivirus hominis. The method, boiled down:
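GT1-infected adults given 400 mg once daily together with ABT-450/ritonavir and ribavirin; sustained virologic response assessed 24 weeks after treatment.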

Series [11] is described as follows: Half life in dog at 2.5 mg/kg, po. It is filed as ADME, organism-based, Canis lupus familiaris. Particulars: in vivo.
Series [12] relates to Hepatitis C virus (isolate H77). As to the kind of experiment: Inhibition of HCV genotype 1a H77 NS5B RNA dependent RNA polymerase M414T mutant assessed as reduction in [3H]UTP incorporation in to RNA preincubated for 15 mins followed by [3H]UTP addition measured after 3 hrs by microbeta scintillation counting method. The method, boiled down:
(§4)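 Standard NS5B polymerase inhibition assay using genotype 1a (H77) or 1b (BK) enzyme. RNA product formation was measured as ³H-UTP incorporated into RNA, read by scintillation counting. IC50 was calculated with a standard IC50 equation.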

A short description of series [13]: Cmax in dog at 2.5 mg/kg, po. It counts as ADME, organism-based, Canis lupus familiaris. Also noted: dose 2.5 mg/kg, route oral. Particulars: in vivo.
Series [14] is described as follows: Half life in Sprague-Dawley rat at 5 mg/kg, iv. It is filed as ADME, organism-based. As to conditions: in vivo. The method, boiled down: as §3
Series [15] in a line: Oral bioavailability in Sprague-Dawley rat at 5 mg/kg. It is filed as ADME, organism-based. Particulars: in vivo. The essentials: as §3
Series [16] concerns Hepatitis C virus. Put plainly: Antiviral activity against HCV genotype 1 infected in human assessed as decrease in viral RNA load at 160 mg administered once daily for 2 days. It counts as functional, Hepacivirus hominis. The essentials: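 HCV GT1-infected patients (N=4) given 160 mg once daily for 2 days; read-out was least squares mean maximum decrease from baseline in HCV RNA (log10 IU/mL).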

Series [17] can be described thus: Half life in Sprague-Dawley rat at 5 mg/kg, po. It counts as ADME, organism-based. As to conditions: in vivo. The method, boiled down: as §3
Series [18] relates to Hepatitis C virus (isolate BK). Put plainly: Inhibition of HCV genotype 1b BK NS5B RNA dependent RNA polymerase M414T mutant assessed as reduction in [3H]UTP incorporation in to RNA preincubated for 15 mins followed by [3H]UTP addition measured after 3 hrs by microbeta scintillation counting method. The essentials:
as §4

Regarding `COc1c(/C=C/c2ccc(NS(C)(=O)=O)cc2)cc(-n2ccc(=O)[nH]c2=O)cc1C(C)(C)C` [ABT-072], the values for the pEC50 in [1] and in series [2] were 8.96 and 8.62, respectively. The bioavailability in series [3] was 86%; in series [6] it was 63%; in series [15] it was 44%. Also, the half-life in [4] was 421 min; in series [5] it was 458 min; in [9] it was 490 min; in [11] it was 324 min; in series [14], 174 min; in [17], 186 min. The partition ratio (Kp) at 12 h in [7] turned out to be 71. Besides, the AUC in series [8] came out at 14.4 µg·h/mL. The Activity was determined as 91% in series [10] and 1.18 log10IU/ml in [16]. Besides, the inhibition result in series [12] and in series [18] was “inactive” throughout. This molecule also showed a Cmax in [13] of 880 ng/mL.
